The whole screen tested about 190,000 compounds, of which about 200 (0.11%) were called active. The sample holds actives, similar compounds and a random draw of the others, so the mix is not that of the screen. Unmarked numbers belong to inactive results.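 The calls were made as follows: active = inhibition above 80%; inactive = the rest.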

Usually inhibition stands for the change of the read-out against control, counted positive when it falls.

Chain of Broad substrate specificity ATP-binding cassette transporter ABCG2 (Homo sapiens) (Q9UNQ0 whole entry, looked up): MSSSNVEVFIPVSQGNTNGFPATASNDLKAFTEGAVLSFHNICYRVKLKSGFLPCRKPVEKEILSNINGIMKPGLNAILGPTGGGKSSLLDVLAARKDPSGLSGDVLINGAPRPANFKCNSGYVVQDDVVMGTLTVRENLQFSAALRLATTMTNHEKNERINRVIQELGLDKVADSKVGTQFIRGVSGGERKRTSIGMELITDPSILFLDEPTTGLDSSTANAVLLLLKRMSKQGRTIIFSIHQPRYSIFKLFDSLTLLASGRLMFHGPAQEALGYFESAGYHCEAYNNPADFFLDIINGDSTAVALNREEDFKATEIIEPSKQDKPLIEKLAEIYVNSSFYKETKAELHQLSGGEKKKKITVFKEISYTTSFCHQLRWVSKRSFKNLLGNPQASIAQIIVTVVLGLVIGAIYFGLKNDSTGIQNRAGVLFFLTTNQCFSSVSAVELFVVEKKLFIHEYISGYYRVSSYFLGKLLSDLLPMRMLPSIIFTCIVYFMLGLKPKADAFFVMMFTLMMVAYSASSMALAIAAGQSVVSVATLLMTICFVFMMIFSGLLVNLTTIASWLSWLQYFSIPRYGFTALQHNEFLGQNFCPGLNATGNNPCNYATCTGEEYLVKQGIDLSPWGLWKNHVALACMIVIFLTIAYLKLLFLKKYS

The assay addresses Broad substrate specificity ATP-binding cassette transporter ABCG2 (Homo sapiens) (UniProt Q9UNQ0). In words: blockers of JC-1 export by ABCG2 – multiplex with ABCB1, IgMXP3 cells, flow cytometry, primary screen (AID 1325).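 Also: 0% = DMSO and 100% = nicardipine control wells.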 The conditions noted are these: JC-1 efflux, at 6.6 µM, stronger effect = higher value. In short, it runs like this: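 test system = two drug-resistant human cell lines, ABCG2 and ABCB1 | amount = 3 million cells/mL final, two lines in 1:1 ratio | reagent = JC-1 transporter substrate | doses = one concentration, 6.6 µM final | incubation = 10 min at 25 °C | signal = flow cytometric JC-1 green MFI at 530 nm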
In general terms: Flow cytometry measures light scatter and fluorescence of single cells or particles in a stream.
As to `Cc1cc(NC(=O)CSc2nc3cc(Cl)ccc3c(=O)n2Cc2ccco2)no1`, the inhibition is 5.22%.

Turning to `Cn1cc(CN2CCCC(CO)C2)c(-c2ccc(Oc3ccccc3)cc2)n1` (centres undefined), the inhibition was -1.73%.

On to `COc1ccc(-n2c(C)cc(C(=O)COC(=O)c3cc(OC)c(OC)cc3NC(=O)c3cccs3)c2C)cc1`, for which the inhibition was 91.7% (active).

As for `COc1ccc(C)cc1NC(=S)Nc1ccccc1SC`, the inhibition is 0.21%.

For `CNC(=O)c1ccsc1NC(=O)c1ccc(S(=O)(=O)N2CCc3ccccc32)cc1`, the inhibition is 0.15%.

Regarding `CCOc1ccc(C(CC(=O)O)NC(=O)C23CC4CC(CC(C4)C2)C3)cc1OC` (centres undefined), the inhibition is -1.01%.

Consider `Nn1c(SCC(=O)Nc2nccs2)nncc1=O`, for which the inhibition was 0.11%.

For the compound `CN(Cc1ccccc1)C(=O)CCc1ccccc1`, the inhibition is 1.98%.

Take `NS(=O)(=O)c1ccc(NC(=O)COC(=O)c2ccco2)cc1`: the inhibition was 10%.

In the case of `CN1CCCN(C(=O)C2CCCCC2)CC1`, the inhibition is 3.74%.

With `CCOC(=O)c1c(NC(=O)c2ccc(Br)o2)sc2c1CCCC2`, the inhibition was 14.6%.

For `Cc1c(Br)c([N+](=O)[O-])nn1CC(=O)N1CCN(Cc2ccccc2)CC1`, the inhibition is 2.55%.

Consider `O=[N+]([O-])c1ccc2[nH]c3c(c2c1)CCCC3O` (centres undefined), for which the inhibition was 14.8%.

`Cc1ccc2nc(SCc3cn4c(C)cc(C)nc4n3)[nH]c2c1`: the inhibition was 7.53%.

Regarding `S=C(c1ccc(-c2ccccc2)o1)N1CCCCC1`, the inhibition was 1.68%.

On to `O=C(Cc1ccc(F)cc1)N/N=C/c1ccc2c(c1)OCO2`, for which the inhibition is 10.1%.

As for `COc1ccc(-n2c(C)cc(C(=O)CSc3nnc(-c4cccs4)o3)c2C)cc1`, the inhibition was 4.95%.

As to `CCN1CCN(C(=O)CN(C)S(=O)(=O)c2ccc3ccccc3c2)CC1`, the inhibition is 0.1%.

For the compound `O=c1c(-c2ccccc2)coc2cc(O)ccc12`, the inhibition was 2.5%.

For the compound `COc1ccc(CN(C)Cc2nc3cc(OC)c(OC)cc3c(=O)[nH]2)c(OC)c1`, the inhibition is 3.26%.

Take `N#CC1(C#N)C(C(=O)C23CC4CC(CC(C4)C2)C3)C12CCOCC2` (centres undefined): the inhibition is -1.02%.

Consider `CCNS(=O)(=O)c1ccc(NC(=O)c2cncc(Br)c2)cc1`, for which the inhibition is 19.8%.

For `O=C(Cc1csc(Nc2nc(=S)[nH]c3ccccc23)n1)NCCCN1CCN(c2cccc(Cl)c2)CC1`, the inhibition was 3.5%.

Take `Cc1nnsc1C(=O)Nc1cccc(Cl)c1C`: the inhibition is 10.7%.

On to `CSc1ccc(CN2C(=O)NC3(CCCCCC3)C2=O)cc1`, for which the inhibition is -1.59%.

On to `Cc1ccc(C)c(NS(=O)(=O)c2ccc(OCC(=O)NCc3cccnc3)cc2)c1`, for which the inhibition is 0.12%.

Consider `O=C(Nc1ccc(Br)c2cccnc12)c1ccc(Cn2cc([N+](=O)[O-])cn2)o1`, for which the inhibition was 1.01%.

For the compound `COC(=O)c1ccc(CSc2nncn2N)cc1`, the inhibition was -1.84%.

`CCc1ccc(NC(=O)c2ccc(Cn3cc([N+](=O)[O-])cn3)cc2)cc1`: the inhibition was 1.22%.

For the compound `CC(C)N(C)C(=O)CCc1nnc(CCc2c[nH]c3ccccc23)o1`, the inhibition is 5.03%.

On to `COc1cccc2cc(/C(C)=N/NC(=O)c3ccco3)oc12`, for which the inhibition is 6.63%.

On to `COCCCNC(=O)CNC(=S)N(Cc1cc(OC)c(OC)c(OC)c1)C1CCCC1`, for which the inhibition was -0.12%.

`O=S(=O)(Nc1ccccn1)c1cccc(S(=O)(=O)c2ccc(Cl)cc2)c1`: the inhibition was -0.57%.

As for `CCOc1cc(/C=N/NC(=O)c2ccc(CSc3nncn3C)cc2)ccc1OCC(=O)N1CCOCC1`, the inhibition was -0.51%.

As for `CC1(C)CC(=O)c2c(n(S(=O)(=O)c3ccccc3)c3ccc(NS(=O)(=O)c4ccccc4)cc23)C1`, the inhibition was -0.92%.

On to `C/C(N)=C(/C#N)C(=O)COC(=O)C1CCN(C(=O)c2ccc(Cl)cc2)CC1`, for which the inhibition is 6.63%.

As for `Cc1ccc2c(CC(=O)NCc3cccs3)coc2c1`, the inhibition is 9.43%.

For the compound `O=C(O/N=C(/c1ccccc1)c1ccncc1)c1ccccc1[N+](=O)[O-]`, the inhibition was 4.1%.

On to `CCNC(=O)CC1C(=O)N(c2ccc(OC)cc2)C(=S)N1CCc1ccncc1` (centres undefined), for which the inhibition is -0.76%.

With `Cc1c(Cl)cccc1NC(=S)N(Cc1ccccc1)Cc1cccnc1`, the inhibition was 3.04%.

For `CC(C)C(c1nnnn1C(C)(C)C)N1CCN(Cc2cccnc2)CC1` (centres undefined), the inhibition was 1.7%.

With `O=C(NCCN1CCOCC1)Nc1cccc(Cl)c1`, the inhibition was 4.87%.

As to `CCn1nc(C)c(/C=N/NC(=O)Cc2ccc(Cl)cc2)c1C`, the inhibition was 9.46%.

Turning to `CCn1nc(C)cc1C(=O)N1CCCC(C(=O)c2cccc(OC)c2)C1` (centres undefined), the inhibition is -0.58%.

`O=C(COc1ccc(S(=O)(=O)N2CCCCC2)cc1)NCc1ccccn1`: the inhibition was 1.47%.

With `COc1ccc(C(=O)COC(=O)c2nn(C)c(=O)c3ccccc23)c(OC)c1`, the inhibition was 8.17%.

Take `COc1cccc(NC(=O)CC(c2ccc(OC(C)C)cc2)c2ccccc2OC)c1` (centres undefined): the inhibition is 10.9%.

`O=C(Cn1ncc(N2CCCC2)c(Br)c1=O)c1ccc(Cl)cc1`: the inhibition is 8.74%.

Take `CCOC(=O)C1=C(CC)OC(N)=C(C#N)C1c1ccc(F)cc1F` (centres undefined): the inhibition is -0.41%.

As for `CCC(CC)c1nnc(NC(=O)c2nn(C)c(=O)c3ccccc23)s1`, the inhibition is 6.7%.

With `COc1ccc(N2C(=O)/C(=C\c3ccco3)N=C2SCC(N)=O)cc1Cl`, the inhibition is 0.72%.

With `Clc1ncn(CCOc2ccccc2)c1Cl`, the inhibition was 1.15%.

Take `CC(=O)c1ccc(NC(=O)Nc2ccc([N+](=O)[O-])cc2C)cc1`: the inhibition was 28.4%.

As to `CCN=c1sc(C(=O)Nc2ccccc2)c(C)n1CC`, the inhibition is 3.73%.

For `O=C(COC(=O)c1ccccc1)Nc1cccc(S(=O)(=O)N2CCOCC2)c1`, the inhibition is 8.84%.

Consider `CCOc1ccc(NC(=O)c2cc(C)nc3ccccc23)cc1`, for which the inhibition is 4.37%.

`COCCCNC(=O)/C=C/c1ccc(OCc2c(F)cccc2Cl)cc1`: the inhibition is 3.58%.

Regarding `O=C(CSc1ccc(-c2ccco2)nn1)NCc1ccc2c(c1)OCO2`, the inhibition is 0.73%.

For `Cc1[nH]c2ccccc2c1/C=N/NC(=O)CNC(=O)c1ccc2c(c1)OCO2`, the inhibition is 0.16%.

For `N#C/C(=C/c1ccc(N2CCOCC2)o1)C(=O)N1CCOCC1`, the inhibition was 7.86%.

Regarding `Cc1ccc(NC(=O)C2(N3CCC3=O)CCCCC2)cc1`, the inhibition was 0.01%.

Take `Cc1cc(C)cc(NC(=O)Cn2cnc3c(nnn3Cc3ccc(F)cc3)c2=O)c1`: the inhibition is 0.29%.

Turning to `Cc1ccc(OCc2nnc(SC3CCc4ccccc4C3=O)n2C)cc1` (centres undefined), the inhibition is 1.34%.

For the compound `CC(C)(C)C(=O)CN1C2=NCCN2c2ccccc21`, the inhibition was 2.76%.

As for `C=CCc1cccc2cc(C(=O)Nc3ccc(NC(C)=O)cc3)c(=O)oc12`, the inhibition is 0.59%.

Regarding `CCCOC(=O)Nc1sc2c(c1C(=O)OCC)CCC2`, the inhibition was 31.4%.

In the case of `COc1ccccc1CN(C)c1nnnn1-c1ccccc1`, the inhibition is -0.06%.

Consider `CN1C(=O)/C(=C/C=C2\SCCN2C)OC1=S`, for which the inhibition is -0.91%.

For `CC(Sc1nc2cc(Cl)ccc2s1)C(=O)Nc1ccc2c(c1)OCO2` (centres undefined), the inhibition is 0%.

As for `Cc1ccc(C(=O)COC(=O)c2cccc(N3C(=O)c4c(C)nc5ccccc5c4C3=O)c2)cc1C`, the inhibition was 15.3%.

Consider `Cc1ccc(NS(=O)(=O)c2cccs2)cc1S(=O)(=O)N1CCCCCC1`, for which the inhibition is 0.74%.

With `CC(C)(C)n1nc2c(c1NC(=O)c1cc3ccccc3o1)CSC2`, the inhibition is 0.23%.

Consider `Cc1cc(C)c2[nH]c(=O)c(CN(Cc3ccccc3)C(=S)NCCCN(C)C)cc2c1`, for which the inhibition was 54.5%.

In the case of `Cc1nc2cc(NCc3cccs3)ccc2n1C`, the inhibition was 0.91%.

With `S=c1[nH]nc(NCCc2ccccc2)s1`, the inhibition was 0.35%.

With `COc1ccc(CNC(=O)CN(Cc2ccc(Cl)cc2)S(C)(=O)=O)cc1`, the inhibition was 3.97%.

For the compound `CC(C)CNC(=O)C(=O)NCc1ccccc1`, the inhibition is 7.35%.

In the case of `CCOc1ccc(CN2CCN(Cc3ccon3)CC2CCO)cc1` (centres undefined), the inhibition was -2.99%.

For `O=C(NNC(=S)Nc1ccc(Br)cc1Cl)c1ccco1`, the inhibition was -9.07%.

Regarding `CCN(CC)c1ccc([N+](=O)[O-])cc1C(=O)O`, the inhibition was 3.47%.

As to `COc1ccc(CN(C)C(C)C(=O)NC2CCCc3ccccc32)cc1` (centres undefined), the inhibition is 6.36%.

For the compound `CCOC(=O)C1=C(CC)Nc2ccccc2N=C1N`, the inhibition was 0.61%.

`CC1(C)CC(=O)C2=C(C1)Nc1cc(C(=O)c3ccccc3)ccc1NC2c1ccccn1` (centres undefined): the inhibition is 1.87%.

`Cc1cc(C(=O)N/N=C\C(Br)=C\c2ccccc2)c(C)o1`: the inhibition is 2.48%.

Take `COc1ccc(C)cc1NC(=O)Nc1ccccc1SC`: the inhibition is 13.2%.

For `COc1ccccc1-c1nnc(NC(=O)c2ccc3ncsc3c2)o1`, the inhibition was -4.46%.

`COc1cccc(/C(C)=N/Nc2ncc(Cl)cc2Cl)c1`: the inhibition is 16.5%.

For `CCO/N=C(/C)c1c(O)cc(-c2ccccc2)n(-c2ccccc2)c1=O`, the inhibition is 32.1%.

With `O=C(NNC1=NCCC1)c1cccc(S(=O)(=O)N2CCCCC2)c1`, the inhibition is -6.82%.

On to `COc1cccc(C2CC(c3ccccc3)=NN2S(=O)(=O)c2ccccc2)c1OC` (centres undefined), for which the inhibition is 5.72%.

As for `COc1cc(NC(=O)c2cccnc2SC)cc(OC)c1`, the inhibition was 11.7%.

In the case of `O=C(/C=C/c1ccc([N+](=O)[O-])cc1)NCCSCc1ccco1`, the inhibition was 54.6%.

Regarding `COc1ccc(C2(CNC(=O)Cc3ccc(OC)c(OC)c3)CCCC2)cc1`, the inhibition was 2.77%.

With `C=CCC1(CC=C)CCCN1C(=O)CC1C(=O)NCCN1Cc1ccccc1OC` (centres undefined), the inhibition was 4.22%.

(Values after PubChem BioAssay AID1325 (NMMLSC, 2008).)
